Usually viability stands for a read-out of living cells in per cent, often relative to untreated cells. As usually defined, the inhibition is the relative decrease from the control value, in per cent.

Active and inactive are the calls of the source. Cut-off read from the data, not from the text of the source, unless noted: active = inhibition above about 30%; inactive = the rest. Square brackets hold non-standard residues; d marks the D form. Peptide text beside a SMILES is read from it. * marks the point of attachment. ξ: configuration not given here. Piv = CC(C)(C)C(=O)*; ξNva = CCCC(N)C(=O)O

This note sets out measurements from PubChem BioAssay.

A short description of experiment [1]: Her2 expression decrease, cell viability multiplex – SKBR3 breast tumor cells, AlphaScreen, ATP viability, primary screen (AID 461;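 active = Her2 level under about 52% in both replicate screens, with viability over 70% of control, limit read from the data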;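 for Her2 level: lower value means less Her2 protein in the cells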;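 for viability: percent of carrier control wells set as 100% viability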). The following applies: SKBR3 Her2 protein level, 18-24 h, measured here: SKBR3 viability, ATP luminescence, at 10 µM.
The target in experiment [2] is Receptor tyrosine-protein kinase erbB-2 (Homo sapiens) (UniProt P04626). The description is as above. The following applies: 18-24 h, at 10 µM, stronger effect = lower value.
Receptor tyrosine-protein kinase erbB-2 (Homo sapiens), sequence (P04626 whole entry, looked up): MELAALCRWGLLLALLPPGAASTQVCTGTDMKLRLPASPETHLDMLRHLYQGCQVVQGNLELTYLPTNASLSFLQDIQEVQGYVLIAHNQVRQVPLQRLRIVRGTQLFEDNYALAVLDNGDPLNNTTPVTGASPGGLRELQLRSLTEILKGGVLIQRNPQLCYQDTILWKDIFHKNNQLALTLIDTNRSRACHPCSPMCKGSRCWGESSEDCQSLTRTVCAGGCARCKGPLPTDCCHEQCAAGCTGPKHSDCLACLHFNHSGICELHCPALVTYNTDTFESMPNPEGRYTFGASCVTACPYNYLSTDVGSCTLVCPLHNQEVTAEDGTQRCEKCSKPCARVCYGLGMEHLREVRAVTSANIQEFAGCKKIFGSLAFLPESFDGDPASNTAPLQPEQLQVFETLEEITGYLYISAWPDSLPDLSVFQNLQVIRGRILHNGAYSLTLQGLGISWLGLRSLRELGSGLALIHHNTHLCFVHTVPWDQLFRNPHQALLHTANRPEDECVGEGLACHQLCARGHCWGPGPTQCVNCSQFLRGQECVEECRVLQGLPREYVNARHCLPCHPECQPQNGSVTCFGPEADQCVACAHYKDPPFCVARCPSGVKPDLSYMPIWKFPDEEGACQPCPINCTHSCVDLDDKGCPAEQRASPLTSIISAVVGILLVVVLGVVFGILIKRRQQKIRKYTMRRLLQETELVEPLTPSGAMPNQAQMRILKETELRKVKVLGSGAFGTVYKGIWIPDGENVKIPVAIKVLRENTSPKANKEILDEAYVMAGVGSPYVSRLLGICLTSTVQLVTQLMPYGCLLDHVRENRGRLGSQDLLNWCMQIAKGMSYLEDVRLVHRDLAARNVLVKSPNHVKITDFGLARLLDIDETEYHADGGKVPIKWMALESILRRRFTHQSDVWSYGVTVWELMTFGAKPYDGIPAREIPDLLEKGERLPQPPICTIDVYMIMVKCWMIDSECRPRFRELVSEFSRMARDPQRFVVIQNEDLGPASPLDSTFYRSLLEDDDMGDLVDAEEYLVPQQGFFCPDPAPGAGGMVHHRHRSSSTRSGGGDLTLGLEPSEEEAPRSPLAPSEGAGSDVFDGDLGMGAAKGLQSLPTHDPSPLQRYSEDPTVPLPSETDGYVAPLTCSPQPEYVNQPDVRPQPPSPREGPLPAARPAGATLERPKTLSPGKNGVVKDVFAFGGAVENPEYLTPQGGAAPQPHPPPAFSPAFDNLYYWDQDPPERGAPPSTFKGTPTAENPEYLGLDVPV
A short description of experiment [3]: reduced viability of SK-BR-3 breast cancer cells – cell-based, 24 h, human, pilot screen (AID 572;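 active = viability at or below 10% of carrier control in both of two separate runs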;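 note: compound exposure lasted between 18 and 24 h rather than exactly 24 h; 100% = carrier-treated control wells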). The following applies: SK-BR-3 viability, CellTiter-Glo luminescence, at 10 µM, stronger effect = lower value. (In general: ATP-based viability assays read luminescence as a measure of living cells.)
Experiment [4] can be described thus: HUVEC growth inhibition – cell-based, human, primary screen (AID 575;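 active = viability at or below 30% in both replicate assays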;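 note: 100% = median of untreated cell wells with 0.1% DMSO on each plate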). Conditions: HUVEC proliferation, CellTiter-Glo luminescence, 72 h; at 10 µM; stronger effect = lower value. In a few lines:
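System – primary HUVEC, no more than 12 passages · Medium – Low-serum (2% FBS) EBM, supplemented · Times – 72 h exposure, 37 °C, 5% CO2, 30 min RT equilibration · Measured by – luminescent ATP assay · Read-out – % viability relative to median vehicle-well signal on each plate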

Experiment [5] in a line: H69AR cell proliferation blockers – human, duplicate replicates, primary screen (AID 580;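 active = viability at or under a set limit in both replicates, limit being median viability minus 3 SD, cut at about 48% in these data, passing the limit was not always enough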;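 note: 100% = mean luminescence of untreated wells and 0% = no signal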). The following applies: H69AR lung tumor cells viability, ATP luminescence, 72 h; at 10 µM; stronger effect = lower value.
Experiment [6] in a line: MRP1 drug-resistance reversers in H69AR cells – cell-based, doxorubicin co-treatment, pilot screen (AID 601;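 active = viability loss from added drug above about 55%, and viability with drug at most 40%, in both replicates, limit read from the data, passing the limit was not always enough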). The following applies: CellTiter-Glo, 72 h, at 10 µM; for differential viability (reversal): stronger effect = higher value.
Experiment [7] in a line: yeast transport mutant growth inhibition pilot in 384-well plates, post-Golgi transport modulator project (AID 636; in the data active = inhibition above about 31%). The following applies: absorbance 615 nm, about 18 h, stronger effect = higher value.
Experiment [8] can be described thus: growth suppression of yeast trafficking mutant, preliminary HTS, modulators of trafficking downstream of Golgi apparatus project, 1536-format plate, OD 615 nm (AID 637). The following applies: yeast transport mutant growth, absorbance 615 nm, 18 h; stronger effect = higher value.
The mark [9] stands for this setting: H69AR cells + 2 uM doxorubicin, measured here: viability with 2 uM doxorubicin, stronger effect = lower value.
The mark [10] stands for this setting: H69AR cells, compound alone cytotoxicity.

Take `CC(C)=CC(=O)Nc1ccc(Br)cc1`: the viability was 77.5% in experiment [1]; 77.5% (inactive) in experiment [3]; 107% (inactive) in experiment [4]; 98.2% (inactive) in experiment [5]; 91.5% in experiment [6] (setting [9]); 98.2% in experiment [6] (setting [10]). Also, the Her2 level in experiment [2] is 104% (inactive). Moreover, in experiment [6] (H69AR cells + 2 uM doxorubicin), the differential viability (reversal) was 6.66% (inactive). For the same compound, the inhibition in experiment [7] was 1.45% (inactive); in experiment [8], -9.35% (inactive).
On to `Cc1ccc(/C=c2\sc3nc(-c4ccccc4Br)nn3c2=O)o1`, for which the viability is 89% in experiment [1]; 89% (inactive) in experiment [3]; 110% (inactive) in experiment [4]; 95.5% (inactive) in experiment [5]; 89% in experiment [6] (setting [9]); 95.5% in experiment [6] (setting [10]). In experiment [2], the Her2 level is 85% (inactive). Besides, the differential viability (reversal) in experiment [6] (H69AR cells + 2 uM doxorubicin) was 6.48% (inactive). Besides, the inhibition is -7.47% (inactive) in experiment [7] and 10.7% (inactive) in experiment [8].
For `Cc1ccc(Cn2nnc3c(=O)n(CC(=O)NCC4CCCO4)cnc32)cc1` (stereo not given), the viability was 97% in experiment [1]; 97% (inactive) in experiment [3]; 105% (inactive) in experiment [4]; 104% (inactive) in experiment [5]; 90.4% in experiment [6] (setting [9]); 104% in experiment [6] (setting [10]). Also, in experiment [2], the Her2 level is 88.5% (inactive). Further, the differential viability (reversal) in experiment [6] (H69AR cells + 2 uM doxorubicin) is 13.4% (inactive). The inhibition was -6.05% (inactive) in experiment [7] and -0.79% (inactive) in experiment [8].
`CCCC(NC(=O)CNC(=O)C(C)(C)C)C(=O)O` (stereo not drawn) (Piv-Gly-[ξNva]-OH): the viability in experiment [1] is 91%; in experiment [3], 91% (inactive); in experiment [4], 96.1% (inactive); in experiment [5], 97.5% (inactive); in experiment [6] (setting [9]), 96%; in experiment [6] (setting [10]), 97.5%. In experiment [2], the Her2 level is 91.5% (inactive). Further, the differential viability (reversal) in experiment [6] (H69AR cells + 2 uM doxorubicin) is 1.52% (inactive). For the same compound, the inhibition in experiment [7] was -2% (inactive); in experiment [8], -3.71% (inactive).
Turning to `CCc1nn2c(=O)cc(CSc3nc4sc5c(c4c(=O)n3C)CCCC5)nc2s1`, the viability in experiment [1] is 100%; in experiment [3] it was 100% (inactive); in experiment [4], 113% (inactive); in experiment [5], 90% (inactive); in experiment [6] (setting [9]) it was 89.6%; in experiment [6] (setting [10]), 90%. For the same compound, the Her2 level in experiment [2] is 98% (inactive). In addition, the differential viability (reversal) in experiment [6] (H69AR cells + 2 uM doxorubicin) was 0.36% (inactive). For the same compound, the inhibition is -0.65% (inactive) in experiment [7] and 10% (inactive) in experiment [8].
In the case of `COCCNC(=O)C(c1ccc(C)o1)N(Cc1ccc(OC)cc1)C(=O)Cn1nnc2ccccc21` (stereo not given), the viability is 102% in experiment [1]; 102% (inactive) in experiment [3]; 102% (inactive) in experiment [4]; 97.8% (inactive) in experiment [5]; 104% in experiment [6] (setting [9]); 97.8% in experiment [6] (setting [10]). Further, the Her2 level in experiment [2] is 98% (inactive). The differential viability (reversal) in experiment [6] (H69AR cells + 2 uM doxorubicin) is -6.28% (inactive). Further, the inhibition in experiment [7] was -0.53% (inactive); in experiment [8], -0.82% (inactive).
On to `O=S(=O)(c1ccc(F)c(Cl)c1)N1CCCC1`, for which the viability in experiment [1] was 100%; in experiment [3] it was 100% (inactive); in experiment [4], 93.9% (inactive); in experiment [5], 92.2% (inactive); in experiment [6] (setting [9]), 89.2%; in experiment [6] (setting [10]), 92.2%. The Her2 level in experiment [2] is 71% (inactive). The differential viability (reversal) in experiment [6] (H69AR cells + 2 uM doxorubicin) is 3.06% (inactive). In addition, the results for the inhibition in experiment [7] and in experiment [8] were -5.68% (inactive) and 0.16% (inactive), respectively.
On to `CCc1nnc(NC(=O)c2cc3c(s2)CCCCC3)s1`, for which the viability in experiment [1] is 92.5%; in experiment [3], 92.5% (inactive); in experiment [4] it was 90.5% (inactive); in experiment [5] it was 76.1% (inactive); in experiment [6] (setting [9]), 78.7%; in experiment [6] (setting [10]), 76.1%. Also, the Her2 level in experiment [2] was 108% (inactive). Further, the differential viability (reversal) in experiment [6] (H69AR cells + 2 uM doxorubicin) is -2.58% (inactive). Moreover, the inhibition is -1.17% (inactive) in experiment [7] and -3.44% (inactive) in experiment [8].
For `CCNS(=O)(=O)c1ccc(S(=O)(=O)N(Cc2ccccn2)C2CCCCC2)cc1`, the viability is 102% in experiment [1]; 102% (inactive) in experiment [3]; 109% (inactive) in experiment [4]; 88.9% (inactive) in experiment [5]; 75.3% in experiment [6] (setting [9]); 88.9% in experiment [6] (setting [10]). For the same compound, the Her2 level in experiment [2] is 87% (inactive). The differential viability (reversal) in experiment [6] (H69AR cells + 2 uM doxorubicin) is 13.6% (inactive). Besides, the inhibition in experiment [7] is -8.92% (inactive); in experiment [8], -5.17% (inactive).
In the case of `COc1cccc(NC(=O)CSc2nnc(-c3cc(-c4ccccn4)nc4ccccc34)o2)c1`, the viability is 94.5% in experiment [1]; 94.5% (inactive) in experiment [3]; 81% (inactive) in experiment [4]; 76.4% (inactive) in experiment [5]; 79.7% in experiment [6] (setting [9]); 76.4% in experiment [6] (setting [10]). Further, the Her2 level in experiment [2] was 85% (inactive). The differential viability (reversal) in experiment [6] (H69AR cells + 2 uM doxorubicin) is -3.28% (inactive). Moreover, the inhibition is -1.22% (inactive) in experiment [7] and -4.6% (inactive) in experiment [8].
In the case of `Cc1c(Cl)cnc(NC(=O)COC(=O)C(NC(=O)c2ccco2)C(C)C)c1Cl` (stereo not given), the viability in experiment [1] is 86%; in experiment [3] it was 86% (inactive); in experiment [4], 92.4% (inactive); in experiment [5], 83.2% (inactive); in experiment [6] (setting [9]) it was 72.5%; in experiment [6] (setting [10]), 83.2%. In addition, the Her2 level in experiment [2] was 85% (inactive). Moreover, in experiment [6] (H69AR cells + 2 uM doxorubicin), the differential viability (reversal) was 10.7% (inactive). Further, the inhibition was -1.89% (inactive) in experiment [7] and -4.76% (inactive) in experiment [8].
Consider `O=C1N(c2ccccc2)C2CS(=O)(=O)CC2N1c1ccc(Br)cc1` (stereo not given), for which the viability in experiment [1] was 102%; in experiment [3], 102% (inactive); in experiment [4], 97.7% (inactive); in experiment [5], 101% (inactive); in experiment [6] (setting [9]), 83.2%; in experiment [6] (setting [10]), 101%. Further, the Her2 level in experiment [2] is 88.5% (inactive). In addition, the differential viability (reversal) in experiment [6] (H69AR cells + 2 uM doxorubicin) is 17.5% (inactive). Moreover, the inhibition is -6.4% (inactive) in experiment [7] and -0.95% (inactive) in experiment [8].
Turning to `Cc1cccc(C)c1NC(=O)CS(=O)CC(=O)NC1CCCc2ccccc21` (stereo not given), the viability in experiment [1] is 96.5%; in experiment [3], 96.5% (inactive); in experiment [4] it was 103% (inactive); in experiment [5] it was 88.7% (inactive); in experiment [6] (setting [9]), 92.3%; in experiment [6] (setting [10]) it was 88.7%. Moreover, the Her2 level in experiment [2] was 82.5% (inactive). Besides, the differential viability (reversal) in experiment [6] (H69AR cells + 2 uM doxorubicin) is -3.62% (inactive). For the same compound, the inhibition is -6.8% (inactive) in experiment [7] and -4.59% (inactive) in experiment [8].
Take `O=C(O)CCCC(=O)Nc1ccc(Br)cc1C(=O)O`: the viability in experiment [1] was 95.5%; in experiment [3] it was 95.5% (inactive); in experiment [4], 93.8% (inactive); in experiment [5] it was 96.8% (inactive); in experiment [6] (setting [9]), 82.4%; in experiment [6] (setting [10]), 96.8%. The Her2 level in experiment [2] was 90% (inactive). In experiment [6] (H69AR cells + 2 uM doxorubicin), the differential viability (reversal) is 14.4% (inactive). Besides, the values for the inhibition in experiment [7] and in experiment [8] were -0.53% (inactive) and -0.16% (inactive), respectively.
